{"source": "ChEMBL document CHEMBL2086264", "key": {"[1]": {"system": "Staphylococcus aureus subsp. aureus RN4220", "experiment": "Inhibition of PlsY in Staphylococcus aureus RN4220 harboring gpsA mutant assessed as Fab4-mediated fatty acid chain elongation measured as 17C fatty acid level at 50 uM after 2.5 hrs by mass spectrophotometry", "set-up": "scale not given: the % may be the effect or the level left", "how_it_was_run": "(§1)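 RN4220 grown in Luria-Bertani broth at 37°C with 225 rpm shaking to OD600 0.5. 50 mL cultures treated for 2.5 h alongside a DMSO control. Lipids extracted by Bligh–Dyer and fatty acids analyzed by gas chromatography. Weight percent, mean of duplicates; not detected means <1%.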"}, "Enterococcus faecalis": {"system": "Enterococcus faecalis", "experiment": "Antibacterial activity against Enterococcus faecalis ATCC 33186 after overnight incubation by microbroth dilution assay", "format": "functional", "how_it_was_run": "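CLSI microbroth dilution in Mueller-Hinton broth; compounds dissolved in DMSO, twofold serial dilutions giving final 200–0.0125 µg/mL. Inoculum from single colony grown at 37°C to mid-log (OD600 0.5), diluted to final OD600 0.0005 (~10^5 CFU/mL). Incubated overnight at 37°C; MIC = lowest concentration inhibiting 90% of visible growth.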"}, "Staphylococcus aureus [2]": {"system": "Staphylococcus aureus", "experiment": "Growth inhibition of Staphylococcus aureus RN4220 harboring gpsA mutant at 6.25 to 100 uM measured immediately by spectrophotometry", "format": "functional, organism-based"}, "[3]": {"system": "Staphylococcus aureus subsp. aureus RN4220", "experiment": "Inhibition of PlsY in Staphylococcus aureus RN4220 harboring gpsA mutant assessed as Fab4-mediated fatty acid chain elongation measured as 16C fatty acid level at 50 uM after 2.5 hrs by mass spectrophotometry", "set-up": "scale not given: the % may be the effect or the level left", "how_it_was_run": "as §1"}, "[4]": {"system": "Staphylococcus aureus subsp. aureus RN4220", "experiment": "Inhibition of PlsY in Staphylococcus aureus RN4220 harboring gpsA mutant assessed as Fab4-mediated fatty acid chain elongation measured as 16C fatty acid level at 25 uM after 2.5 hrs by mass spectrophotometry", "set-up": "scale not given: the % may be the effect or the level left", "how_it_was_run": "as §1"}, "[5]": {"system": "Staphylococcus aureus subsp. aureus RN4220", "experiment": "Inhibition of PlsY in Staphylococcus aureus RN4220 harboring gpsA mutant assessed as Fab4-mediated fatty acid chain elongation measured as 19C fatty acid level at 25 uM after 2.5 hrs by mass spectrophotometry", "set-up": "scale not given: the % may be the effect or the level left", "how_it_was_run": "as §1"}, "[6]": {"system": "Staphylococcus aureus subsp. aureus RN4220", "experiment": "Inhibition of PlsY in Staphylococcus aureus RN4220 harboring gpsA mutant assessed as Fab4-mediated fatty acid chain elongation measured as 15C fatty acid level at 25 uM after 2.5 hrs by mass spectrophotometry", "set-up": "scale not given: the % may be the effect or the level left", "how_it_was_run": "as §1"}, "[7]": {"system": "Staphylococcus aureus subsp. aureus RN4220", "experiment": "Inhibition of PlsY in Staphylococcus aureus RN4220 harboring gpsA mutant assessed as 36C phophotidylglycerol formation at 50 uM after 2.5 hrs by mass spectrophotometry", "how_it_was_run": "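RN4220 grown in Luria-Bertani broth at 37°C to OD600 0.5. 50 mL aliquots treated for 2.5 h alongside a DMSO control. Cells PBS-washed, lipids extracted by Bligh–Dyer. Phosphatidylglycerol molecular species distribution determined by mass spectrometry.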"}, "[8]": {"experiment": "Inhibition of Staphylococcus aureus PlsY expressed in Escherichia coli FB23281 using [U-14C]glycerol-PO4 as substrate after 20 mins by scintillation counting", "how_it_was_run": "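Membranes from E. coli FB23281 (ΔplsY) expressing S. aureus PlsY (SA1187), 4 µg per reaction. pH 7.4 buffer of 100 mM Tris–HCl, 150 mM NaCl, 1 mg/mL BSA and 5 mM Na3VO4, with 100 µM [U-14C]glycerol-PO4. Started with 16:0-PO4 (final 100 µM), 20 min at 37°C. Spotted on filter discs, washed in graded ice-cold TCA, scintillation counted.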"}, "[9]": {"system": "Staphylococcus aureus subsp. aureus RN4220", "experiment": "Inhibition of PlsY in Staphylococcus aureus RN4220 harboring gpsA mutant assessed as Fab4-mediated fatty acid chain elongation measured as 20C fatty acid level at 50 uM after 2.5 hrs by mass spectrophotometry", "set-up": "scale not given: the % may be the effect or the level left", "how_it_was_run": "as §1"}, "[10]": {"system": "Staphylococcus aureus subsp. aureus RN4220", "experiment": "Inhibition of PlsY in Staphylococcus aureus RN4220 harboring gpsA mutant assessed as Fab4-mediated fatty acid chain elongation measured as 18C fatty acid level at 25 uM after 2.5 hrs by mass spectrophotometry", "set-up": "scale not given: the % may be the effect or the level left", "how_it_was_run": "as §1"}, "Bacillus anthracis [11]": {"system": "Bacillus anthracis", "experiment": "Inhibition of RNA synthesis in Bacillus anthracis sterne assessed as Inhibition of [3H]uracil incorporation into RNA incubated for 15 mins prior to [3H]uracil addition measured after 30 mins by scintillation counting", "format": "functional, organism-based"}, "Staphylococcus aureus [12]": {"system": "Staphylococcus aureus", "experiment": "Inhibition of protein synthesis in Staphylococcus aureus RN4220 harboring gpsA mutant assessed as inhibition of [3H]amino acid incorporation into protein at 50 uM incubated for 15 mins before [3H]amino acid addition measured after 30 mins by scintillation counting", "format": "functional, organism-based", "how_it_was_run": "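RN4220 at OD600 0.5 in 10 mL aliquots, 15 min with compound. Then 30 min with 10 µCi label: 3H amino acid mix (protein), [3H]thymidine (DNA) or [3H]uracil (stable RNA). Cells collected on 0.45 µm filters, counted, OD600-normalized and expressed relative to untreated cells. Duplicates, mean with standard error.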"}, "Bacillus anthracis [13]": {"system": "Bacillus anthracis", "experiment": "Growth inhibition of Bacillus anthracis sterne at 5 uM measured immediately post-compound addition", "format": "functional, organism-based"}}, "note": "Calls of active or inactive are those of the source. No cut-off for these calls is given here.", "data": [{"compound": "O=C(CCCCCCCc1ccccc1)NS(=O)(=O)Oc1ccccc1", "values": [{"measurement": "Activity", "setting": "[1]", "result": 8, "unit": "%"}, {"measurement": "MIC90", "setting": "Enterococcus faecalis", "result": 100, "unit": "µg/mL"}, {"measurement": "growth inhibition (GI)", "setting": "Staphylococcus aureus [2]", "result": "inactive"}, {"measurement": "Activity", "setting": "[3]", "result": 6, "unit": "%"}, {"measurement": "Activity", "setting": "[4]", "result": 5, "unit": "%"}, {"measurement": "Activity", "setting": "[5]", "result": 18, "unit": "%"}, {"measurement": "Activity", "setting": "[6]", "result": 37, "unit": "%"}, {"measurement": "inhibition", "setting": "[7]", "result": "Active"}, {"measurement": "IC50", "setting": "[8]", "result": 25, "unit": "µM"}, {"measurement": "Activity", "setting": "[9]", "result": 13, "unit": "%"}, {"measurement": "Activity", "setting": "[10]", "result": 9, "unit": "%"}, {"measurement": "inhibition", "setting": "Bacillus anthracis [11]", "result": "Active"}, {"measurement": "inhibition", "setting": "Staphylococcus aureus [12]", "result": "inactive"}, {"measurement": "growth inhibition (GI)", "setting": "Bacillus anthracis [13]", "result": "Active"}]}]}
